The text below walks through data of ChEMBL document CHEMBL4251751 (J Med Chem, 2018).

The structures appear in SMILES notation. Converted amounts (≈) assume the structure as drawn. The source made the active and inactive calls. No cut-off for these calls is given here.

The subject of data set [1] is Mus musculus. Description: Drug uptake in C57BL/6JRj mouse at 10 mg/kg, po by LC-MS/MS analysis. Type of data set: ADME, organism-based. The note with it: in vivo. The method in brief:
(§1)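 Four healthy wild-type male C57Bl6/J mice received a single oral dose of 10 mg/kg. Plasma concentrations were followed over time to give uptake, bioavailability and terminal half-life. Results are mean±SEM, n=4.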

The target in data set [2] is T1, Peroxisome proliferator-activated receptor gamma (Mus musculus, UniProt P37238).
T1 sequence (P37238 whole entry): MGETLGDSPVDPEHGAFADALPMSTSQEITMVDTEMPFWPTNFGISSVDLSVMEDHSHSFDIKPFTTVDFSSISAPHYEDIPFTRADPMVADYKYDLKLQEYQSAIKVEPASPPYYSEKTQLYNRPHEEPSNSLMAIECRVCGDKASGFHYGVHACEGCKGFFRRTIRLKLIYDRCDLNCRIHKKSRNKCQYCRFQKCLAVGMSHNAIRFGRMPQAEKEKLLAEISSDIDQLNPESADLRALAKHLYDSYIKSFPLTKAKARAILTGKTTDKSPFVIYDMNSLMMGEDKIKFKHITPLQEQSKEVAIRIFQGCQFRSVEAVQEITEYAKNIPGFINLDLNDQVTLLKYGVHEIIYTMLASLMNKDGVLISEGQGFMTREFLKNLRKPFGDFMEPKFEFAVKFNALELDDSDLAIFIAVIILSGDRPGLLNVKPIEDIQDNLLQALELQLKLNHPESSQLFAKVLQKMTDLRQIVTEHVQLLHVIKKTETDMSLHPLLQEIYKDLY
Description: Agonist activity at PPARgamma in mouse 3T3-L1 cells assessed as induction of adipocyte differentiation at 0.3 to 3 uM after 15 days by Oil Red O staining-based assay. Type of data set: cell-based. The settings on record: 3t3-l1, 360 h.

Another data set concerns HepG2. Description: Cytotoxicity against human HepG2 cells at 1 to 100 uM after 48 hrs by WST assay. The format is cell-based. The note with it: hepg2, 48 h.
The test system of data set [3] is Mus musculus. Description: Anti-inflammatory activity in zymosan-induced paw edema C57BL/6N mouse model assessed as reduction in paw edema at 10 mg/kg, po via gavage pretreated for 30 mins followed by zymosan injection and measured after 8 hrs post zymosan injection by plethysmometry. The format is functional, organism-based. In a few lines:
(§2)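 Zymosan was injected intraplantar into one hindpaw of C57BL/6N mice. Test compound or vehicle was given orally at 10 mg/kg 30 min beforehand. Paw edema was measured by plethysmometry at 8 h and 24 h after zymosan, with the contralateral hindpaw as a control.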

A short description of data set [4]: Elimination half life in C57BL/6JRj mouse at 10 mg/kg, po by LC-MS/MS analysis. The format is ADME, organism-based. The note with it: in vivo, read-out: beta t1/2 (converted). The method in brief: as §1
The target of data set [5] is T2, Peroxisome proliferator-activated receptor gamma (Mus musculus) (UniProt P37238).
T2 sequence (whole entry): T1 sequence (P37238 whole entry)
Description: Agonist activity at PPARgamma in mouse 3T3-L1 cells assessed as increase in CPT1A mRNA expression at 1 uM after 15 days by quantitative real-time PCR method. Type of data set: cell-based. A general note: In qPCR the cycle at which signal appears reflects the starting amount.

For data set [6], the system named is Mus musculus. Description: Anti-inflammatory activity in zymosan-induced paw edema C57BL/6N mouse model assessed as reduction in paw edema at 10 mg/kg, po via gavage pretreated for 30 mins followed by zymosan injection and measured after 24 hrs post zymosan injection by plethysmometry. Type of data set: functional, organism-based. The method in brief: as §2

The subject of data set [7] is Mus musculus. Description: Activation of PPARgamma in C57BL/6JRj mouse assessed as up-regulation of CD36 expression at 10 mg/kg, po administered as single dose measured at 8 hrs post dose relative to untreated control. Type of data set: functional, organism-based. In a few lines: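 Healthy wild-type male C57BL6/J mice were dosed orally at 10 mg/kg or with vehicle. Hepatic transcription of the PPARγ target gene CD36 was assessed in liver against vehicle-treated animals. Mean±SEM, n(vehicle)=2, n(treated)=4.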

Data set [8] can be described thus: Aqueous solubility of the compound at 5 mg after 24 hrs by HPLC analysis. Type of data set: physicochemical. The note with it: water.
For data set [9], the target named is T3, Cysteinyl leukotriene receptor 1 (Homo sapiens, UniProt Q9Y271).
T3 sequence (Q9Y271 whole entry): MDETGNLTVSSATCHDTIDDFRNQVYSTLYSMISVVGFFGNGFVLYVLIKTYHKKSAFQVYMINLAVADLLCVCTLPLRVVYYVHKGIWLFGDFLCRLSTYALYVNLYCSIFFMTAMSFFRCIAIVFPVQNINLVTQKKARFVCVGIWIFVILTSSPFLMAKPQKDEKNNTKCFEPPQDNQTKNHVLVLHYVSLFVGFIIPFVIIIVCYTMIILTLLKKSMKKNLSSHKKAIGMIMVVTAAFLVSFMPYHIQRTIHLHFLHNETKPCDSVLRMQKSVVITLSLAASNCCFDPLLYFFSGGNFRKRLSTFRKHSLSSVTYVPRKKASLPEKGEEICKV
Description: Antagonist potency at human CysLT1R expressed in African green monkey COS7 cells assessed as inhibition of LTD4-induced Ca2+ levels after 60 mins by fura-2/AM-fluorescence based spectrofluorimetry. The settings on record: read-out: pA2 (converted). The format is functional, cell-based.

The subject of data set [10] is Mus musculus. Description: Time at which plasma concentration stays above in-vitro pA2 for CysLT1 in C57BL/6JRj mouse at 10 mg/kg, po by LC-MS/MS analysis. The format is ADME, organism-based. The note with it: in vivo. The method in brief:
as §1

The target in data set [11] is T1, Peroxisome proliferator-activated receptor gamma. Description: Agonist activity at PPARgamma in mouse 3T3-L1 cells assessed as increase in CD36 mRNA expression at 1 uM after 15 days by quantitative real-time PCR method. The settings on record: 3t3-l1, 360 h. Type of data set: cell-based.
Data set [12] in a line: Metabolic stability in Sprague-Dawley rat liver microsomes assessed as compound remaining at 10 uM in presence of NADPH regenerating system after 4 hrs by HPLC analysis. Type of data set: ADME, microsome. The settings on record: read-out: Stability. In general terms: Microsomes from liver hold many membrane-bound enzymes, among them those of drug oxidation.
Data set [13] has as its system Mus musculus. Description: Time at which plasma concentration stays above in-vitro IC50 for sEH in C57BL/6JRj mouse at 10 mg/kg, po by LC-MS/MS analysis. The settings on record: in vivo. The format is ADME, organism-based. In a few lines:
as §1

The nature of data set [14]: Lipophilicity, log D of the compound at 30 uM at pH 7.4 by HPLC method. The format is physicochemical. The settings on record: buffer.
The subject of data set [15] is Mus musculus. Description: Time at which plasma concentration stays above in-vitro EC50 for partial agonist activity at PPARgamma in C57BL/6JRj mouse at 10 mg/kg, po by LC-MS/MS analysis. The note with it: in vivo. Type of data set: organism-based. The method in brief:
as §1

Data set [16] has as its target T4, Nuclear receptor subfamily 1 group I member 3 (Homo sapiens, UniProt Q14994).
T4 sequence (Q14994 whole entry): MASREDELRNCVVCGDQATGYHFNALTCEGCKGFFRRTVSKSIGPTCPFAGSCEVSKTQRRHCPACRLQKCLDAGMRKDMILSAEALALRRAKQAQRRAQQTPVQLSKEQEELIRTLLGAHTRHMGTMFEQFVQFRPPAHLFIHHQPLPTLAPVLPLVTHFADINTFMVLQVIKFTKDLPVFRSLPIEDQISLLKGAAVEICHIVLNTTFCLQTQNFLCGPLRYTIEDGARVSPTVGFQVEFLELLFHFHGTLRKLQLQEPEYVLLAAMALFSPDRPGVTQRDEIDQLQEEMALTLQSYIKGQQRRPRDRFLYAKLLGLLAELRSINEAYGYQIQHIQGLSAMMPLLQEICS
Description: Agonist activity at human CAR LBD expressed HEK293T cells at 10 uM after 12 to 14 hrs by dual-glo luciferase reporter gene assay. The format is ADME.

Consider `COc1cc(C(=O)NS(=O)(=O)c2ccccc2)ccc1Cc1cn(C)c2ccc(NC(=O)NC3CCCCC3)cc12`, for which the Drug uptake result in the data set with Mus musculus [1] is “Active”. In addition, the Activity entry is given as “Not Active” in data set [2], “Non-Toxic” in the data set with HepG2, “Not Active” in [11] and “Not Active” in [16]. For the same compound, the result (in the data set with Mus musculus [3]; in data set [5]) was inactive. Besides, the half-life in data set [4] is 1.9 h. The result in the data set on Mus musculus [6] and in the data set with Mus musculus [7] was Active. This compound displayed a solubility at 24 h in data set [8] of 2.1 µg/mL (≈ 3.65 µM). Further, in data set [9], the Kb is 2 nM. For the same compound, the Time in the data set with Mus musculus [10] worked out at 8 h; in the data set on Mus musculus [13], 8 h; in the data set on Mus musculus [15], 4 h. The remaining at 4 h, 10 µM in data set [12] stood at 65%. Besides, the pH-dependent lipophilicity (logD) at 30 µM in [14] came to 1.7.

As usually defined, the solubility is how much of the substance goes into solution per volume. The logD is lipophilicity at a set pH, counting ionised and neutral species.
